In the library only some 3.5% were active in any assay of this set; here they are far more common.
FN deposition inh: inhibitors of fibronectin matrix deposition, primary screen, AH1F cells, Alexa488-fibronectin fluorescence, plate reader; AH1F fibroblasts, overnight; inhibition, % at 12.6 µM; 350,000 compounds, 0.086% hits; AID 743247, 2014;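 active = mean inhibition across replicates of 30% or more, regardless of how many single replicates reach that level; inconclusive = mean under 30% yet at least half of replicates reach 30%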
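Assay system: AH1F fibroblasts assembling fluorescent fibronectin matrix; Amount: 10000 AH1F cells per well; Buffer or medium: DMEM, 2% serum; Probe or stimulus: Alexa488-fibronectin, 24 nM final in well; Doses: single compound dose, delivered by pin transfer; Incubation: 1 h adhesion, overnight exposure; Measured by: fluorescence 485/525 nm; Read-out: fibronectin deposition inhibition.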
rRNA inh HTS: reduced GFP signal of wild-type E. coli, primary screen, bacterial rRNA inhibitor project, GFP/RFP fluorescence, OD600, single point; E. coli WT GFP vs humanized-ribosome RFP mutants, 24 h; hits give low values; DMSO median 0, no signal -100; GFP signal change (wild-type ribosome), % (no concentration beside the values); 350,000 compounds, 1.6% hits; AID 720706, 2013;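 active = significant combined selectivity score with lowered wild-type GFP, culture density cut under 30%, mutant RFP and density less affected; inactive = any of these conditions unmet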
PGC1a acetyl inh: inhibitors of PGC1a acetylation signal, primary screen, cell-based, U2OS, AlphaScreen, inhibitor mode; AlphaScreen anti-acetyl-lysine; with virally co-expressed GCN5 acetyltransferase; inhibition, % at 15.6 µM; 350,000 compounds, 0.17% hits; AID 651687, 2012;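 active = every replicate shows inhibition of at least 40%; inconclusive = mean inhibition at least 40% but some replicate below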
PglD DTNB: C. jejuni PglD acetyltransferase inhibitors, primary screen, biochemical, DTNB colorimetric, single point | inhibition, % at 12.5 µM | purified PglD enzyme, DTNB colorimetric CoA detection | AID 602405, 2012 | 360,000 compounds, 0.098% hits; in the data active = inhibition above about 16%, passing the limit was not always enough; inconclusive = no clear call, values can overlap the other calls
DENV2 CPE: inhibitors of DENV2 cytopathic effect, primary screen, cell-based, plate reader, single concentration; DENV2-infected cells, cytopathic effect rescue; CPE inhibition, % at 9.99 µM; 350,000 compounds, 1.7% hits; in the data active = CPE inhibition above about 20%, passing the limit was not always enough; inconclusive = no clear call, values can overlap the other calls; tested in BHK-21 cells
Env fusion inh: inhibitors of HIV-1 Env-driven cell-cell fusion, primary screen, HeLa-JRFL effector, CEM21 target cells, luciferase | inhibition, % at 12.3 µM | 360,000 compounds, 1.1% hits | AID 651610, 2012;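 active = mean replicate inhibition score of at least 50 and every replicate individually at or above 50; inconclusive = only one of the two criteria met; inactive = mean below 50 and not all replicates reaching 50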
Numbers stand for hits; . = inactive; ? = inconclusive; / = not tested or not shown.

SMILES	FN deposition inh	rRNA inh HTS	PGC1a acetyl inh	PglD DTNB	DENV2 CPE	Env fusion inh
COc1ccc(C(C(=O)NC(C)(C)C)N(C[C@H]2CC[C@@H]([C@@H]3CC[C@H](CO)O3)O2)C(=O)c2ccccc2)cc1 (stereo partly drawn)	.	.	/	.	.	62
COC(=O)[C@]12C[C@H](CC(=O)N3CCC(c4ccccc4)CC3)C(=O)N(Cc3ccccc3)C1=C[C@H](C1CCCC1)O[C@@H]2C	.	.	/	/	45.4	.
CCC(=O)Nc1ccc2c(c1)OC[C@H](C)N(C(=O)CC)C[C@H](C)[C@@H](OC)CN(C)C2=O	.	.	.	/	35	/
CO[C@@H]1CN(C)C(=O)c2cc(NS(C)(=O)=O)ccc2OC[C@@H](C)N(S(=O)(=O)CC(F)(F)F)C[C@H]1C	.	.	.	.	.	/
CS(=O)(=O)Nc1ccc2c(c1)[C@H]1C[C@H](CC(=O)NCc3cc(F)ccc3F)O[C@@H](CO)[C@H]1O2	.	.	.	.	.	.
CC(C)CC#Cc1ccc([C@H]2[C@H](CO)N3CCCCN(S(=O)(=O)c4ccc(F)cc4)C[C@@H]23)cc1	/	.	.	.	.	/
O=S(=O)(c1ccccc1)N1C[C@H]2[C@@H](c3ccccc31)[C@@H](CO)N2Cc1ccccc1	/	-49.1	.	.	27.3	/
COc1ccccc1N1CCN(C(=O)c2oc3ccc(F)cc3c2C)CC1	.	-36	/	.	.	/
COc1cc(C(=O)C(=O)c2cc(OC)c(O)c(OC)c2)cc(OC)c1O	.	.	/	.	.	.
CN(C)CC(=O)N1[C@@H]2Cn3c(ccc(-c4ccccc4)c3=O)[C@H]1[C@@H](C(=O)N1CCOCC1)[C@@H]2CO	/	.	/	.	.	/
COc1ccc(C=NNc2ccc([N+](=O)[O-])cc2S(=O)(=O)Nc2ccccc2C(=O)O)cc1OC	.	-23	.	.	.	.
CCN(C[C@@H]1[C@@H](c2ccc(-c3ccccc3)cc2)[C@H](CO)N1C(C)=O)C(C)=O	/	.	.	.	22.2	/
CC(C)C[C@H]1CNC(=S)N1C[C@H]1CCCN1C[C@H](Cc1ccccc1)N1C[C@H](Cc2ccc(O)cc2)N(CC2CCCCCC2)C1=S	.	/	.	.	.	.
C[C@H](CO)N1C[C@H](C)[C@@H](CN(C)Cc2ccc3c(c2)OCO3)Oc2cc(Br)ccc2S1(=O)=O	.	.	.	.	.	.
O=C(Cc1ccncc1)N1CC[C@@H]2[C@H]1c1cc(Br)ccc1N[C@@H]2CO	.	.	.	.	/	/
CC(=O)N1CC2(C1)[C@@H](c1ccc(-c3ccc(C#N)cc3)cc1)[C@@H](CO)N2C(=O)C1CC1	/	.	.	/	.	/
COc1ccc(N(C)S(=O)(=O)c2cccc(C(=O)NC3CCCC3)c2)cc1	/	.	.	.	.	.
Cc1oc2cc(O)ccc2c(=O)c1Oc1ccccc1	/	/	.	.	/	/
C=CCn1c(SCC(=O)O)nc2sc(CC)cc2c1=O	.	.	.	/	.	.
COCC(=O)Nc1ccc2c(c1)C(=O)N(C)[C@@H]1CC[C@@H](CC(=O)O)O[C@H]1CO2	.	.	.	.	.	.
CC(C)(C)OC(=O)NOCC(=O)N(Cc1ccccc1)CC(O)COc1ccccc1 (stereo not drawn)	.	-18.1	.	.	?	.
C[C@H](CO)N1C[C@H](C)[C@H](CN(C)C(=O)NC2CCCCC2)Oc2ccc(NC(=O)Cc3ccccc3)cc2C1=O	.	.	.	.	33	.
CCC(=O)Nc1ccc2c(c1)C(=O)N(C)[C@H]1CC[C@H](CC(=O)N[C@H](C)c3ccccc3)O[C@@H]1CO2	.	.	.	/	.	.
CNC(=O)C[C@H]1CC[C@@H]2[C@@H](COc3ccc(NC(=O)Nc4c(C)noc4C)cc3C(=O)N2C)O1	/	.	.	/	/	.
